Measured values as given in ChEMBL document CHEMBL4477274, “Discovery of Novel Dot1L Inhibitors through a Structure-Based Fragmentation Approach” (ACS Med Chem Lett, 2016).
pIC50, pKi: −log10 of the molar value.

What was measured:
[1] = Oral bioavailability in Sprague-Dawley rat at 15 mg/kg administered via gastric intubation measured up to 48 hrs by LC-MS/MS analysis; assay type: ADME, organism-based; conditions: in vivo
Method in brief: (§1)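 Oral dosing was given to male Sprague Dawley rats as a suspension at 15 mg/kg. Total blood concentrations were sampled over time to give Cmax, Tmax and AUC0-inf. Oral bioavailability was calculated at this dose.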

[2] = Drug level in Sprague-Dawley rat blood at 15 mg/kg, po administered via gastric intubation up to 24 hrs by LC-MS/MS analysis; assay type: ADME, organism-based; conditions: in vivo; method in brief: as §1
[3] = Permeability of compound by HDM-PAMPA assay; assay type: ADME
[4] = molecular target: T1, Histone-lysine N-methyltransferase, H3 lysine-79 specific (Homo sapiens, UniProt Q8TEK3); assay: Inhibition of DOT1L in human MOLM13 cells assessed as suppression of HoxA9 gene after 72 hrs by luciferase reporter gene assay; assay type: cell-based
[5] = Clearance in Sprague-Dawley rat at 1 mg/kg, iv administered as bolus dose measured up to 48 hrs by LC-MS/MS analysis; assay type: ADME, organism-based; conditions: in vivo
Method in brief: (§2)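 Male Sprague Dawley rats received a single intravenous bolus at 1 mg/kg. Total blood concentrations were followed over time. Clearance, volume of distribution, half-life and AUC0-inf were derived from the blood profile.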

[6] = AUC (0 to infinity) in Sprague-Dawley rat at 1 mg/kg, iv administered as bolus dose by LC-MS/MS analysis; assay type: ADME, organism-based; set-up: dose 1 mg/kg, route intravenous, time infinity; conditions: in vivo; method in brief: as §2
MV4-11 = assay: Antiproliferative activity against human MV4-11 cells harboring MLL-AF4 treated for 6 hrs measured after 8 days by Celltiter-Glo reagent based assay; assay type: functional, cell-based
[7] = molecular target: T1, Histone-lysine N-methyltransferase, H3 lysine-79 specific; assay: Inhibition of DOT1L in human HeLa cells assessed as reduction in H3K79me2 level after 72 hrs by ELISA; assay type: cell-based
[8] = Half life in Sprague-Dawley rat at 1 mg/kg, iv administered as bolus dose by LC-MS/MS analysis; assay type: ADME, organism-based; conditions: in vivo; method in brief: as §2
[9] = Volume of distribution in Sprague-Dawley rat at 1 mg/kg, iv administered as bolus dose measured up to 48 hrs by LC-MS/MS analysis; assay type: ADME, organism-based; conditions: in vivo; method in brief: as §2
[10] = Tmax in Sprague-Dawley rat at 15 mg/kg, po administered via gastric intubation by LC-MS/MS analysis; assay type: ADME, organism-based; conditions: in vivo; method in brief: as §1
[11] = AUC (0 to infinity) in Sprague-Dawley rat at 15 mg/kg, po administered via gastric intubation by LC-MS/MS analysis; assay type: ADME, organism-based; set-up: dose 15 mg/kg, route oral, time infinity; conditions: in vivo; method in brief: as §1
[12] = Cmax in Sprague-Dawley rat at 15 mg/kg, po administered via gastric intubation measured up to 48 hrs by LC-MS/MS analysis; assay type: ADME, organism-based; set-up: dose 15 mg/kg, route oral; conditions: in vivo; method in brief: as §1
[13] = molecular target: T1, Histone-lysine N-methyltransferase, H3 lysine-79 specific; assay: Inhibition of DOT1L (2 to 416 residues) (unknown origin) using biotinylated nucleosomes as substrate preincubated for 30 mins followed by substrate addition in presence of [3H-Me]SAM by scintillation proximity assay

T1 sequence (Q8TEK3 whole entry): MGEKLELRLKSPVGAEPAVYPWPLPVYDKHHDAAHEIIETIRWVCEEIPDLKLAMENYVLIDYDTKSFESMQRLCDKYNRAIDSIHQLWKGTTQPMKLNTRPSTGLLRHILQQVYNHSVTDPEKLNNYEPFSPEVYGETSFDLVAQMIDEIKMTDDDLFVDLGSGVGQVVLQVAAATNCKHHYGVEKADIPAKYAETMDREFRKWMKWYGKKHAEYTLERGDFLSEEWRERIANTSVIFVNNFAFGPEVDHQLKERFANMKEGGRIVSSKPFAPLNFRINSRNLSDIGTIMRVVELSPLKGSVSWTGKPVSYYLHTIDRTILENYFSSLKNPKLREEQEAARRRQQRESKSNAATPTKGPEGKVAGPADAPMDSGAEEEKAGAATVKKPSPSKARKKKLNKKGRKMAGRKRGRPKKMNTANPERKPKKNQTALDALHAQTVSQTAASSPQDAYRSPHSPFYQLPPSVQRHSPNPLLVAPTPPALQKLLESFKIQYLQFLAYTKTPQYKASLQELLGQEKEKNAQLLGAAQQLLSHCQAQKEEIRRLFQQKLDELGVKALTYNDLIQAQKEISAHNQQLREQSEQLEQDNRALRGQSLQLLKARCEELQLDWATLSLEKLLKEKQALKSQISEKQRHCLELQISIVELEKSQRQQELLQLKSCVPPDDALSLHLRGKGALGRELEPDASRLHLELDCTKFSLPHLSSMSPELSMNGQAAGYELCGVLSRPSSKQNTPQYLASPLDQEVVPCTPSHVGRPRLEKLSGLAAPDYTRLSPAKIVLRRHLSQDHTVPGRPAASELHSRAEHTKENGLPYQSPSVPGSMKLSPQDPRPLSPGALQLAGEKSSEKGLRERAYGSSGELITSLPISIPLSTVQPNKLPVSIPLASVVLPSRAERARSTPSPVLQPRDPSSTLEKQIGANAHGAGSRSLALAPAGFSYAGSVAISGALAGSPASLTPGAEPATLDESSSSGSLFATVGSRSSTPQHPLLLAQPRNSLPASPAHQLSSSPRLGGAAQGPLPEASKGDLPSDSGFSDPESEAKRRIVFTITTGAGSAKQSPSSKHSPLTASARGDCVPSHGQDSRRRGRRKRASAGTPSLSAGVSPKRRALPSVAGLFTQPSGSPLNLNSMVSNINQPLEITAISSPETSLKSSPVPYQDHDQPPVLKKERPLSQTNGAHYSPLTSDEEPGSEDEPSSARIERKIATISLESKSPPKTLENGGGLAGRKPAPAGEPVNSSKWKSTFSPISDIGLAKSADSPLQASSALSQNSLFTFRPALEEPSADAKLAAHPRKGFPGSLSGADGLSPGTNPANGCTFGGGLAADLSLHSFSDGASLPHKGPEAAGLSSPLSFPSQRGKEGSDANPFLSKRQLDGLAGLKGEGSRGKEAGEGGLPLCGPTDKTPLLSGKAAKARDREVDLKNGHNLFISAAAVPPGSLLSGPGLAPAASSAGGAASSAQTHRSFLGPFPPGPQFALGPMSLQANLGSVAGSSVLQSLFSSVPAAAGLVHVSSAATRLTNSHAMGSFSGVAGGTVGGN

## CNc1ccnc(Nc2ccc3sc(Cl)c(-c4cc(-c5c(C)ncn(C)c5=O)cnc4Cl)c3c2)n1
[1]
  bioavailability: 40%
[2]
  Drug uptake: Active
[3]
  permeability: Permeable
[4]
  pIC50: 6.42
[5]
  clearance: 84 mL/min/kg
[6]
  AUC(0-inf): 0.396 µM·h
MV4-11
  pIC50: 7.07
[7]
  pIC50: 7.64
[8]
  half-life: 1.7 h
[9]
  Vd: 10 L/kg
[10]
  Tmax: 3.5 h
[11]
  AUC(0-inf): 2.37 µM·h
[12]
  Cmax: 225 nM
[13]
  pIC50: 8.85
  pKi: 9.44

## Cc1cc2ccc(NC3=NC(=O)CN3)cc2n1-c1cccnc1Cl
[13]
  pIC50: 5.39

## Cc1cc2ccc(Nc3nc(=O)cc[nH]3)cc2n1-c1cccnc1Cl
[13]
  pIC50: 5.96

## CNc1ccnc(Nc2ccc3cc(C)n(-c4cc(-c5c(C)ccn(C)c5=O)cnc4Cl)c3c2)n1
[13]
  pIC50: 8.00

## Cc1cc2ccc(Nc3cccnn3)cc2n1-c1cccnc1Cl
[13]
  pIC50: 4.55

## CNc1ccnc(Nc2ccc3cc(C)n(-c4cccnc4Cl)c3c2)n1
[13]
  pIC50: 6.55

## Cc1cc2ccc(Nc3nccc(N)n3)cc2n1-c1cccnc1Cl
[13]
  pIC50: 5.37

## CNc1ccnc(Nc2ccc3cc(C)n(-c4ccccc4Oc4ccccc4)c3c2)n1
[13]
  pIC50: 6.82

## O=C(Cn1nnc(COc2ccccc2Cl)n1)NNC(=O)Nc1ccc(Cl)cc1
[13]
  pIC50: 4.85

## O=C(Cn1nnnc1-c1ccccc1Cl)NNC(=O)Nc1ccc2ccn(-c3ccccc3Cl)c2c1
[3]
  permeability: Impermeable
[13]
  pIC50: 7.70

## O=C(Cn1nnnc1COc1ccccc1Cl)NNC(=O)Nc1ccc(Cl)cc1
[13]
  pIC50: 5.36

## CNc1ccnc(Nc2ccc3cc(C)n(-c4ccccc4Oc4cnc5c(c4)ncn5C)c3c2)n1
[4]
  pIC50: 6.47
MV4-11
  pIC50: 6.89
[7]
  pIC50: 7.80
[13]
  pIC50: 9.40
  pKi: 10.10

## CCNC(=O)Nc1ccc2ccn(-c3ccccc3Cl)c2c1
[13]
  pIC50: 4.40
